From the M2OR odorant receptor database

Tests used:
Conditions in all cases: stereoisomer not certain
UniProt Q8VGC6 = target: T1, UniProt Q8VGC6
T1 sequence (whole entry): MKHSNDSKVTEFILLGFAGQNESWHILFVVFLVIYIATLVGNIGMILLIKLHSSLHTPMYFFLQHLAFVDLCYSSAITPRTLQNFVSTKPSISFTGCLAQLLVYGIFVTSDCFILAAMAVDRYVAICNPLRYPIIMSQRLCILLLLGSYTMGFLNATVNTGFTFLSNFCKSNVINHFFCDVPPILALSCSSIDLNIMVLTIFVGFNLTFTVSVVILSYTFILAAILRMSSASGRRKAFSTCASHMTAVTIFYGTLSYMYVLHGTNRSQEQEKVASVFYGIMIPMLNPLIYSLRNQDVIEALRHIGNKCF
How it was run: (§1)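 Each entry records the cell line, G-protein, co-transfected protein and tags used. Methods varied with the source, often transient luciferase assays in mammalian cell lines. A receptor–molecule pair is called responsive (active) if the original authors judged its signal statistically different from baseline and non-responsive (inactive) otherwise.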

UniProt Q8VGD7 = target: T2, UniProt Q8VGD7
T2 sequence (whole entry): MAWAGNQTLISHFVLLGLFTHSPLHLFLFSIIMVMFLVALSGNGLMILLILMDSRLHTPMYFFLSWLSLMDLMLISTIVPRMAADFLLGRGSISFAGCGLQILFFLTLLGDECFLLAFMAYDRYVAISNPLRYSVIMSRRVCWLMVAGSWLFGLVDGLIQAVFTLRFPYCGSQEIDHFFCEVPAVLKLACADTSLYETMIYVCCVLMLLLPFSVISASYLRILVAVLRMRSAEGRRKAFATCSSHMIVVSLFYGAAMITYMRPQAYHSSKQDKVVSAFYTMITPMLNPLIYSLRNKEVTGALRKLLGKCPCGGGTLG
How it was run: as §1

UniProt Q8VGH1 = target: T3, UniProt Q8VGH1
T3 sequence (whole entry): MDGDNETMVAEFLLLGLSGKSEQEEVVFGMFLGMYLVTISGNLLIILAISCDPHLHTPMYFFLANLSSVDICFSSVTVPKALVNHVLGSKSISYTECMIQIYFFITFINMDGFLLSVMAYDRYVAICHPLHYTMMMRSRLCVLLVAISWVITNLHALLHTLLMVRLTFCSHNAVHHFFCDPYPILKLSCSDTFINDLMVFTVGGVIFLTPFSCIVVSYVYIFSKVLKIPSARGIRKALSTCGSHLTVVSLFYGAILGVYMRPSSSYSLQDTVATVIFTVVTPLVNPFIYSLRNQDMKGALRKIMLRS
How it was run: as §1

UniProt Q8VGJ1 = target: T4, UniProt Q8VGJ1
T4 sequence (whole entry): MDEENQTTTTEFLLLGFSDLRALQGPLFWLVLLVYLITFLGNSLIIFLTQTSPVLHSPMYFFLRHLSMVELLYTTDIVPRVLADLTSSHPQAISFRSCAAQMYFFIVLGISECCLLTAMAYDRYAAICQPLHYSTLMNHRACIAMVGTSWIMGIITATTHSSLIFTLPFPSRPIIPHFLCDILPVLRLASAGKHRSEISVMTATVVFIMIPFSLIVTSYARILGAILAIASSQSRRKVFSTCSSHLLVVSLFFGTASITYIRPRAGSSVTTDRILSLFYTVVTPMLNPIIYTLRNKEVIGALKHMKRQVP
How it was run: as §1

UniProt Q8VGJ3 = target: T5, UniProt Q8VGJ3
T5 sequence (whole entry): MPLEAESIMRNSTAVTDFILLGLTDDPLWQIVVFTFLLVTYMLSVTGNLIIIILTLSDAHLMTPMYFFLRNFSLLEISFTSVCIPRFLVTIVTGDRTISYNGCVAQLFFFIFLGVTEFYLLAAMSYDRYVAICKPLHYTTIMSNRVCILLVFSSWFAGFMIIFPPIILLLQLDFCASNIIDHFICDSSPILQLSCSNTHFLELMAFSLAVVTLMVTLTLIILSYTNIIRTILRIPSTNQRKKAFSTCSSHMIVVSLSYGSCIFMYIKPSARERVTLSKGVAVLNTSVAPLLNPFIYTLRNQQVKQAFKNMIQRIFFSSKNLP
How it was run: as §1

UniProt Q8VGJ5 = target: T6, UniProt Q8VGJ5
T6 sequence (whole entry): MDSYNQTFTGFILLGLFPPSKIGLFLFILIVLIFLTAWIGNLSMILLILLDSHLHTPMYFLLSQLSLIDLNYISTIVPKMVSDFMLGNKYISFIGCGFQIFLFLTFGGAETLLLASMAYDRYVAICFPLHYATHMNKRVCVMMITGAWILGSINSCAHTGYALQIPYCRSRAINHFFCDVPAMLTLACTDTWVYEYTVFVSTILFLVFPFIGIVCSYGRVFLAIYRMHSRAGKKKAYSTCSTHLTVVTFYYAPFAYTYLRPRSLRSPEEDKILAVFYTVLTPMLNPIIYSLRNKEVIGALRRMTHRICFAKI
How it was run: as §1

UniProt Q8VGL0 = target: T7, UniProt Q8VGL0
T7 sequence (whole entry): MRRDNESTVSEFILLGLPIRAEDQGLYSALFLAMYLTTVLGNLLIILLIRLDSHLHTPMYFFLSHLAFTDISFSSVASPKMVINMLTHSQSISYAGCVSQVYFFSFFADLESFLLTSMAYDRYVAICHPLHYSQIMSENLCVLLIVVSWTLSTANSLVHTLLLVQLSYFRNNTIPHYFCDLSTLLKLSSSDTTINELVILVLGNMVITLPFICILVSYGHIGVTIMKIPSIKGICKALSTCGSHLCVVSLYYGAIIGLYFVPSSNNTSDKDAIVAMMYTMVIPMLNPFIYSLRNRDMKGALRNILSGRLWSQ
How it was run: as §1

UniProt Q8VGL7 = target: T8, UniProt Q8VGL7
T8 sequence (whole entry): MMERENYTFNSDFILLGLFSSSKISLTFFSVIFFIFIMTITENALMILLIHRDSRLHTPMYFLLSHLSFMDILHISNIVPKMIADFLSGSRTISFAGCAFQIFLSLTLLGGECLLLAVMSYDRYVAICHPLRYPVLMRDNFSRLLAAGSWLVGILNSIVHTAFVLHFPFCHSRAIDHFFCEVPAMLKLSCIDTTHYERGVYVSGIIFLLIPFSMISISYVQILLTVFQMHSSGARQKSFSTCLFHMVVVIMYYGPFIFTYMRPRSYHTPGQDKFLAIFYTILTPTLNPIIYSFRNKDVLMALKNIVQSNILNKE
How it was run: as §1

UniProt Q8VGM2 = target: T9, UniProt Q8VGM2
T9 sequence (whole entry): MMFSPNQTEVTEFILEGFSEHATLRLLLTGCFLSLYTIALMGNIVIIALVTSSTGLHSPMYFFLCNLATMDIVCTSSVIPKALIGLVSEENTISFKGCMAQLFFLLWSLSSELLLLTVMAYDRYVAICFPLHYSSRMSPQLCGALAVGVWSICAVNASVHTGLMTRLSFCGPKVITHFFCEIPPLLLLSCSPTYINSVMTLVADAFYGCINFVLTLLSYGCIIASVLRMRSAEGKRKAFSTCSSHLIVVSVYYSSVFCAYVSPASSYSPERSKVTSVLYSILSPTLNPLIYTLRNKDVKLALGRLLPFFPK
How it was run: as §1

UniProt Q8VGP6 = target: T10, UniProt Q8VGP6
T10 sequence (whole entry): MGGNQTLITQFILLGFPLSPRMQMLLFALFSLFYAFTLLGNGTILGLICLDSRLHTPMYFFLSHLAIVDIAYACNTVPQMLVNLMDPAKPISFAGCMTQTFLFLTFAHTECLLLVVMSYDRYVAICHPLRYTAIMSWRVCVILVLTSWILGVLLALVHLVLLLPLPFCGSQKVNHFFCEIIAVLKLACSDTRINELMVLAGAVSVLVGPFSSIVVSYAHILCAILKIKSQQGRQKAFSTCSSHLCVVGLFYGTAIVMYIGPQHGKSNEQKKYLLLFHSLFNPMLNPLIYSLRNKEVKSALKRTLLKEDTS
How it was run: as §1

UniProt Q8VGQ3 = target: T11, UniProt Q8VGQ3
T11 sequence (whole entry): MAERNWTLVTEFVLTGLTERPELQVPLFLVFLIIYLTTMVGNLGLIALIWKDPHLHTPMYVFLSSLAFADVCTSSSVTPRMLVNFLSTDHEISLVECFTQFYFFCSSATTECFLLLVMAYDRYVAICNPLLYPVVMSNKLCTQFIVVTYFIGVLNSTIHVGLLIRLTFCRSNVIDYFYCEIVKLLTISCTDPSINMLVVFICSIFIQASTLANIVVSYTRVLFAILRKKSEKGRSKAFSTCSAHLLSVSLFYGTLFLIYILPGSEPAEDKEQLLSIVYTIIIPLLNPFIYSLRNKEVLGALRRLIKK
How it was run: as §1

UniProt Q8VGT4 = target: T12, UniProt Q8VGT4
T12 sequence (whole entry): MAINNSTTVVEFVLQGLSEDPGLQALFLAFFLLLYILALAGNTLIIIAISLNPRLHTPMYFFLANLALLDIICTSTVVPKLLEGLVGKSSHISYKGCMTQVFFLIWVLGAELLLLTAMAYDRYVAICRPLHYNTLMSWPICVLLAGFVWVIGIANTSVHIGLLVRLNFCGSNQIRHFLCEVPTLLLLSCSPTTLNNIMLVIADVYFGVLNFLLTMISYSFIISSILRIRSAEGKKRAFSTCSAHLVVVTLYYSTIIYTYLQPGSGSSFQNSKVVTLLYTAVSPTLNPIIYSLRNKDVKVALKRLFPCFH
How it was run: as §1

UniProt Q8VGU3 = target: T13, UniProt Q8VGU3
T13 sequence (whole entry): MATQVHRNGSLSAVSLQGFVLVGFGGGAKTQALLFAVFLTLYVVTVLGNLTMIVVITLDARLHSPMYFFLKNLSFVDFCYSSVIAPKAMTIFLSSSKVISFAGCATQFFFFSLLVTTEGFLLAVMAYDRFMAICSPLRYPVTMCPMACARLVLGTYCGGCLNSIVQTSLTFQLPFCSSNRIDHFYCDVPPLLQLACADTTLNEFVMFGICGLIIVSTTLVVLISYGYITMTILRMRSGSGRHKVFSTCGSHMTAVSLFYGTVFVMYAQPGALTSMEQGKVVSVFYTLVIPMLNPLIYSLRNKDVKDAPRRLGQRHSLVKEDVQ
How it was run: as §1

UniProt Q8VGV1 = target: T14, UniProt Q8VGV1
T14 sequence (whole entry): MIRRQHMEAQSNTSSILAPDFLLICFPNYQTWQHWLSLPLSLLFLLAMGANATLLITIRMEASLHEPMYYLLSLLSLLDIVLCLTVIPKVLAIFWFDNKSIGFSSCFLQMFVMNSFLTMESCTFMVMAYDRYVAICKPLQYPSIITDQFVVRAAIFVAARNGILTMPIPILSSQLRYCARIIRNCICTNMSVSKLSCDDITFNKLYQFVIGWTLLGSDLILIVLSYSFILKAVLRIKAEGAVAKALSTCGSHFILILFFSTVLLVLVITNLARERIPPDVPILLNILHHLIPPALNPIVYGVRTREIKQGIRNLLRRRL
How it was run: as §1

UniProt Q8VGV7 = target: T15, UniProt Q8VGV7
T15 sequence (whole entry): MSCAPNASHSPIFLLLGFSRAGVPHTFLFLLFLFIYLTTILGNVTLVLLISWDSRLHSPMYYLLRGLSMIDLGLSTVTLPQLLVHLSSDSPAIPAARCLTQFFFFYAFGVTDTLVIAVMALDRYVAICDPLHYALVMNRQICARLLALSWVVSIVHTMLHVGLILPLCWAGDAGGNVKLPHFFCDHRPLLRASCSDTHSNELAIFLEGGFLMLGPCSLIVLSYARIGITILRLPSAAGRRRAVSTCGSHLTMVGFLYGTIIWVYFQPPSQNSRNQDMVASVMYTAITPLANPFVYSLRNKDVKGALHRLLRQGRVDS
How it was run: as §1

UniProt Q8VGW5 = target: T16, UniProt Q8VGW5
T16 sequence (whole entry): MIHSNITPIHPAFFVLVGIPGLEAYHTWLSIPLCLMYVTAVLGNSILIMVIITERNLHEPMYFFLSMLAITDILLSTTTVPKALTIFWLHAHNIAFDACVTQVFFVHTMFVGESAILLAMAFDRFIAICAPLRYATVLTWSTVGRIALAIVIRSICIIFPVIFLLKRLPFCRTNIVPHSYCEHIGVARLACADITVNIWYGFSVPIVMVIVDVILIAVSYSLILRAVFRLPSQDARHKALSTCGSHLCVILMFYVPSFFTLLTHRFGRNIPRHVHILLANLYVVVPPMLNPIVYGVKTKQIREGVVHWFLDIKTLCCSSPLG
How it was run: as §1

UniProt Q8VGX3 = target: T17, UniProt Q8VGX3
T17 sequence (whole entry): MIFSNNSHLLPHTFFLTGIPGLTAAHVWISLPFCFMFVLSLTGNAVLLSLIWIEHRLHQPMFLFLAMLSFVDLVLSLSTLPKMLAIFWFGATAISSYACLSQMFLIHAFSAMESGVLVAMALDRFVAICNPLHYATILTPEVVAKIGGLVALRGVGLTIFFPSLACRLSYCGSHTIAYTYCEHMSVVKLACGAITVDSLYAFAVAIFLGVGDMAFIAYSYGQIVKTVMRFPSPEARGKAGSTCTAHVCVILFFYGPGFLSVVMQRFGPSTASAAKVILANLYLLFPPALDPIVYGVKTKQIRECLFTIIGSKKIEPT
How it was run: as §1

UniProt Q8VGX5 = target: T18, UniProt Q8VGX5
T18 sequence (whole entry): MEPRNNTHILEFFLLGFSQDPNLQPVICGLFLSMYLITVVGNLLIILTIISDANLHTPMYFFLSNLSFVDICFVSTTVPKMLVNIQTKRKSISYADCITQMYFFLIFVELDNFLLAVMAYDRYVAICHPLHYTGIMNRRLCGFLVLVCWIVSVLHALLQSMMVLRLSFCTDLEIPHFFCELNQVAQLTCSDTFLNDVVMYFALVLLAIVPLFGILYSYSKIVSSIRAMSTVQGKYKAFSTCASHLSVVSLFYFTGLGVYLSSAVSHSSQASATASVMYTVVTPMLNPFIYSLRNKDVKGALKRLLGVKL
How it was run: as §1

Measured: odorant receptor agonist call

Cc1nccnc1C
inactive: UniProt Q8VGC6

OCc1ccccc1
inactive: UniProt Q8VGC6

CCCCCCCCC(=O)O
active: UniProt Q8VGC6 | UniProt Q8VGV1
inactive: all other assays above

O=C(Cl)CCCCCCCC(=O)Cl
inactive: UniProt Q8VGC6

CC(=O)OCC=C(C)C
active: UniProt Q8VGC6 | UniProt Q8VGJ5 | UniProt Q8VGX5
not listed: UniProt Q8VGW5
inactive: all other assays above
